# Assay results: PubChem BioAssay AID651876 (Broad Institute, 2012)
# The source made the active and inactive calls.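 Rule for the calls: active = inhibition above 20% at 50 µM; inactive = the rest.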
# Target: Kelch-like ECH-associated protein 1 (Homo sapiens) (UniProt Q14145)
# Assay: Keap1 Kelch binding to Nrf2 peptide inhibition, confirmation, orthogonal assay for Keap1-Nrf2 interaction inhibitor project, biophysical, competitive SPR, dry powder (AID 651876)
# Conditions: stronger effect = higher value
# In short: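 timing = Kelch–compound preincubation at room temperature, SPR injection at 25 °C | assay system = Keap1 Kelch domain, biochemical | amount = 40 nM Kelch domain | doses = compound at 5 or 50 µM | read-out basis = % inhibition via free Kelch domain fraction | measured by = Double-referenced SPR association slopes | also added = biotinylated 16mer Nrf2 peptide captured on streptavidin CM5 surface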
# Sequence of Kelch-like ECH-associated protein 1 (Homo sapiens) (Q14145 whole entry, looked up): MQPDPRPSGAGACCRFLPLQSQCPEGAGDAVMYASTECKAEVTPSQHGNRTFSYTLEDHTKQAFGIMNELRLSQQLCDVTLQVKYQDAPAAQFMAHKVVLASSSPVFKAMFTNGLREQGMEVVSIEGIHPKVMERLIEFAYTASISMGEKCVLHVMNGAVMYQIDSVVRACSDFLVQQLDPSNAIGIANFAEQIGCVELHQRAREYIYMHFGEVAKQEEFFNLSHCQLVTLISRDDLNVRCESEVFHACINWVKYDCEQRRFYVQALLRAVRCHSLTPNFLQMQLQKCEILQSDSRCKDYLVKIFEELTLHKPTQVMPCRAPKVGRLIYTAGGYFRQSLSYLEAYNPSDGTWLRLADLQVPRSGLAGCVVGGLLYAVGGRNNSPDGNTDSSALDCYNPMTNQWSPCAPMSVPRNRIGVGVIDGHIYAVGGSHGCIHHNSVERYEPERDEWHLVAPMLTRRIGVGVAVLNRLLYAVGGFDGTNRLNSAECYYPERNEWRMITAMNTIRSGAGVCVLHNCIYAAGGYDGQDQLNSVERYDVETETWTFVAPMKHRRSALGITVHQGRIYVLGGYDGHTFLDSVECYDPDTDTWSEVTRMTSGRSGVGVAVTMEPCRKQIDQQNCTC
SMILES,inhibition (at 50 µM),"inhibition (inhibition, at 5 µM)"
O=C1c2ccccc2C(=O)N1CC1=NCCc2ccccc21,-0.2% (inactive),1.1%
O=C(O)C1CCCCC1C(=O)N1CCc2ccccc2[C@H]1C(=O)NC12CC3CC(CC(C3)C1)C2 (some centres undefined),-0.6% (inactive),-11.6%
